According to ChEMBL document CHEMBL1125157, “Synthesis and biological evaluation of 14-alkoxymorphinans. 3. Extensive study on cyprodime-related compounds” (J Med Chem, 1990):
Calls of active or inactive are those of the source. The rule behind the calls is not given here.

Experiments:
[1] = biological target: Delta-type opioid receptor (Mus musculus) (UniProt P32300); assay: Antagonistic activity (Ke) at Opioid receptor delta 1 was determined against DADLE in the mouse vas deferens (MVD) method.; assay type: functional, tissue-based
Delta-type opioid receptor (Mus musculus), sequence (P32300 whole entry): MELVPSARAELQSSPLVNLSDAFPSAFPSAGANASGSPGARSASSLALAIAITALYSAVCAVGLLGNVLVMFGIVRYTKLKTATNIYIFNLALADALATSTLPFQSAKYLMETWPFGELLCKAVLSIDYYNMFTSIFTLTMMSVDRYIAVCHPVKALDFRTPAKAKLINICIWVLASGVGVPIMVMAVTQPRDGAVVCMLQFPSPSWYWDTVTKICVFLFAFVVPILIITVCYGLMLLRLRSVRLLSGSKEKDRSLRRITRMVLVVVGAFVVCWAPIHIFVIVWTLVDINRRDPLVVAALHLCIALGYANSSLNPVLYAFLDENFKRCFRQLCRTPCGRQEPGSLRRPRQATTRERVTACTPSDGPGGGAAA
Method in brief: (§1)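 Mouse vas deferens antagonism was measured against normorphine (μ), ethylketocyclazocine (κ) or DADLE (δ in this tissue). Ke = [antagonist]/(DR − 1), where DR is the ratio of equiactive agonist concentrations with and without antagonist. Antagonist concentrations were chosen to give a dose ratio between 3 and 10 against the relevant agonist.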

[2] = biological target: Mu-type opioid receptor (Mus musculus) (UniProt P42866); assay: Antagonistic activity (Ke) against nor-morphine and Opioid receptor mu 1 of mouse vas deferens assay; assay type: functional, tissue-based; method in brief: as §1
Mu-type opioid receptor (Mus musculus), sequence (P42866 whole entry): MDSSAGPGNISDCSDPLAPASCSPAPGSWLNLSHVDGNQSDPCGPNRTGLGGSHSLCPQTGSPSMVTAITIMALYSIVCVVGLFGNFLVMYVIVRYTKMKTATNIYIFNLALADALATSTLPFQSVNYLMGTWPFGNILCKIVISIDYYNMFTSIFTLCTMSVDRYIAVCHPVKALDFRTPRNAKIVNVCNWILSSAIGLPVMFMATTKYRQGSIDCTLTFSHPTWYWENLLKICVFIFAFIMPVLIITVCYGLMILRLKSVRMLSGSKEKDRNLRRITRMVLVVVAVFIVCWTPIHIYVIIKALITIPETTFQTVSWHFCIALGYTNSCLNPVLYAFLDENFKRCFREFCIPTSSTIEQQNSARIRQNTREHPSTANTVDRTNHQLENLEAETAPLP

[3] = biological target: Kappa-type opioid receptor (Mus musculus) (UniProt P33534); assay: Antagonistic activity (Ke) at Opioid receptor kappa 1 was determined against ethylketocyclazocine in the mouse vas deferens (MVD); assay type: functional, tissue-based; method in brief: as §1
Kappa-type opioid receptor (Mus musculus), sequence (P33534 whole entry): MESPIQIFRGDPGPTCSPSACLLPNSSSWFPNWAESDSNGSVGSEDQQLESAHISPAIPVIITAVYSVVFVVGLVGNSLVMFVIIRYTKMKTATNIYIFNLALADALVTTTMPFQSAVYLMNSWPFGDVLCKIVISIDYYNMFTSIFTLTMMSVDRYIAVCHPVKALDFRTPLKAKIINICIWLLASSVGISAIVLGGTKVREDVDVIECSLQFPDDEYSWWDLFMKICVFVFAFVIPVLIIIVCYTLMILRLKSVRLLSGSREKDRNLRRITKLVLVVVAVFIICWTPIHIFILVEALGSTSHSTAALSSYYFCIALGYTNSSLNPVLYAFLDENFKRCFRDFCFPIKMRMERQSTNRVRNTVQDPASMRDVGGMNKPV

[4] = biological target: Delta-type opioid receptor (Mus musculus) (UniProt P32300); assay: Antagonistic activity (Ke) at Opioid receptor delta 1 was determined against DADLE in the mouse vas deferens (MVD); assay type: functional, tissue-based; method in brief: as §1
[5] = biological target: T1, Opioid receptors; mu & delta (Homo sapiens) (UniProt P41143+P35372); assay: Selectivity ratio was determined using the Ke value of Opioid receptor delta 1 to that of Opioid receptor mu 1
T1 sequence (P35372 whole entry, looked up): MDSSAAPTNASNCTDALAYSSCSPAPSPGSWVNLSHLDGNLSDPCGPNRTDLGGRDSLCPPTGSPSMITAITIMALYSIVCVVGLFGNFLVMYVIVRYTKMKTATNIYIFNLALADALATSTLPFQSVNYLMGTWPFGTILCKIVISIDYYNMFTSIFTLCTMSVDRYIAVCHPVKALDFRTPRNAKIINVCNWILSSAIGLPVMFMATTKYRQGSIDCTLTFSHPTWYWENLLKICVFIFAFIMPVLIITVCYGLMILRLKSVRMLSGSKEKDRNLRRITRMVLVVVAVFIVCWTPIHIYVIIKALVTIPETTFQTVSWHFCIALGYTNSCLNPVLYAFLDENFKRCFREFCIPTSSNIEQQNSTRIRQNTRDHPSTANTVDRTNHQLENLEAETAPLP
T1 sequence (P41143 whole entry, looked up): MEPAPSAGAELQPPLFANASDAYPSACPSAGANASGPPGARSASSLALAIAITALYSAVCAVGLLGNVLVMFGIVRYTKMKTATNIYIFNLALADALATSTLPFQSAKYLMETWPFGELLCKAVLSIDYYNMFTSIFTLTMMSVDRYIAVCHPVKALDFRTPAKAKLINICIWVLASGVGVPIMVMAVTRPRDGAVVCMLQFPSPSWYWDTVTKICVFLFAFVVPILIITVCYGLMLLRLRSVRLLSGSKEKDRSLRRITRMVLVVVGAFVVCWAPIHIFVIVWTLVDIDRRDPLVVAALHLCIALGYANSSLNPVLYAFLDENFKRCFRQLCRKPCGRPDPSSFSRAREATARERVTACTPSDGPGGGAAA
Method in brief: (§2)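 Selectivity is the ratio of Ke values from mouse vas deferens antagonism, with Ke = [antagonist]/(DR − 1). DADLE gave the δ value, ethylketocyclazocine the κ value and normorphine the μ value. Antagonist concentrations gave a dose ratio of 3–10.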

[6] = biological target: Mu-type opioid receptor (Homo sapiens) (UniProt P35372); assay: Agonist potency against mu opioid receptor expressed as the ratio of the ED40 concentrations of the DADLE and compound in guinea pig ileum; NA= No agonist activity detected; assay type: functional, tissue-based
Mu-type opioid receptor (Homo sapiens), sequence (P35372 whole entry): as the sequence (P35372 whole entry, looked up) above
Method in brief: (§3)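 Agonist activity tested on electrically stimulated isolated tissue twitch (mouse vas deferens and guinea pig ileum). ED40 is the concentration giving 40% inhibition of twitch height. Potency is given as the ratio of the ED40 of the reference agonist (normorphine, ethylketocyclazocine or DADLE) to that of the test compound. TS marks a curve too shallow to reach 40% inhibition. NA means no agonist activity was detected.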

[7] = biological target: Opioid receptors; mu & kappa (Homo sapiens) (UniProt P41145+P35372); assay: Selectivity ratio was determined using the Ke value of kappa receptor to that of mu receptor; method in brief: as §2
Opioid receptors; mu & kappa (Homo sapiens), sequence (P35372 whole entry, looked up): as above
Opioid receptors; mu & kappa (Homo sapiens), sequence (P41145 whole entry, looked up): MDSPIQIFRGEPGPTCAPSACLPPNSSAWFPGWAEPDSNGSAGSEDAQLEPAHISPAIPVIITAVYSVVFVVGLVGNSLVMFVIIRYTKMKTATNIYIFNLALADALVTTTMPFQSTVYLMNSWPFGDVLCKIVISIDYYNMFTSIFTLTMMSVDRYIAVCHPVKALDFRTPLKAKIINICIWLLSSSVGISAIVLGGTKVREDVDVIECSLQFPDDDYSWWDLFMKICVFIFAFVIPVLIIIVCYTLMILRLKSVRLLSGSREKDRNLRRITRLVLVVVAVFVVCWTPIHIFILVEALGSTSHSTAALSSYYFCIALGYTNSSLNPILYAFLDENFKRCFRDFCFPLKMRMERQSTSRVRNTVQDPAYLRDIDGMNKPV

[8] = biological target: Mu-type opioid receptor (Cavia porcellus) (UniProt P97266); assay: Agonist potency against Opioid receptor mu 1 expressed as the ratio of the ED40 concentrations of the ethylketocyclazocin and compound in guinea pig ileum TS= Too shallow to estimate ED40; assay type: functional, tissue-based; method in brief: as §3
Mu-type opioid receptor (Cavia porcellus), sequence (P97266 whole entry): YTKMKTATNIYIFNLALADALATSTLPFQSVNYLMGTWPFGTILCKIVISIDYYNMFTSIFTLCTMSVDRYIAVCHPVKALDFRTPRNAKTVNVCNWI

[9] = biological target: Mu-type opioid receptor (Homo sapiens) (UniProt P35372); assay: Agonist potency against mu opioid receptor expressed as the ratio of the ED40 concentrations of the normorphine and compound in guinea pig ileum; NA= No agonist activity detected; assay type: functional, tissue-based; method in brief: as §3
[10] = biological target: Mu-type opioid receptor (Homo sapiens) (UniProt P35372); assay: Agonist potency against mu opioid receptor expressed as the ratio of the ED40 concentrations of the normorphine and compound in guinea pig ileum; TS= Too shallow to estimate ED40; assay type: functional, tissue-based; method in brief: as §3
[11] = biological target: Mu-type opioid receptor (Homo sapiens) (UniProt P35372); assay: Agonist potency against mu opioid receptor expressed as the ratio of the ED40 concentrations of the ethylketocyclazocin and compound in guinea pig ileum; assay type: functional, tissue-based; method in brief: as §3
[12] = biological target: T1, Opioid receptors; mu & delta (Homo sapiens); assay: Selectivity ratio was determined using the Ke value of Opioid receptor delta 1 to that of mu receptor; method in brief: as §2
[13] = biological target: Mu-type opioid receptor (Homo sapiens) (UniProt P35372); assay: Agonist potency against mu opioid receptor expressed as the ratio of the ED40 concentrations of the DADLE and compound in guinea pig ileum; assay type: functional, tissue-based; method in brief: as §3
[14] = biological target: Mu-type opioid receptor (Cavia porcellus) (UniProt P97266); assay: Agonist potency against Opioid receptor mu 1 expressed as the ratio of the ED40 concentrations of the ethylketocyclazocin and compound in guinea pig ileum; assay type: functional, tissue-based; method in brief: as §3
[15] = biological target: Mu-type opioid receptor (Cavia porcellus) (UniProt P97266); assay: (§4) Agonist potency against Opioid receptor mu 1 expressed as the ratio of the ED40 concentrations of the normorphine and compound in guinea pig ileum; NA= No agonist activity detected; assay type: functional, tissue-based; method in brief: as §3
[16] = biological target: Mu-type opioid receptor (Mus musculus) (UniProt P42866); assay: as §4; assay type: functional, tissue-based; method in brief: as §3
[17] = biological target: Mu-type opioid receptor (Homo sapiens) (UniProt P35372); assay: Agonist potency against mu opioid receptor expressed as the ratio of the ED40 concentrations of the ethylketocyclazocin and compound in guinea pig ileum TS= Too shallow to estimate ED40; assay type: functional, tissue-based; method in brief: as §3
[18] = biological target: Mu-type opioid receptor (Cavia porcellus) (UniProt P97266); assay: Agonist potency against Opioid receptor mu 1 expressed as the ratio of the ED40 concentrations of the DADLE and compound in guinea pig ileum […]; assay type: functional, tissue-based; method in brief: as §3
[19] = biological target: Mu-type opioid receptor (Mus musculus) (UniProt P42866); assay: Agonist potency against Opioid receptor mu 1 expressed as the ratio of the ED40 concentrations of the normorphine and compound in guinea pig ileum; assay type: functional, tissue-based; method in brief: as §3

SMILES | Ke [1] [µM] | Ke [2] [nM] | Ke [3] [nM] | Ke [4] [nM] | Selectivity ratio [5] | Ratio [6] | Selectivity ratio [7] | Ratio [9] | Ratio [11] | further results
CCCCOc1cccc2c1[C@]13CCN(CC4CC4)[C@H](C2)[C@]1(OC)CCC(=O)C3 | 2.05 | 21 | 811 |  |  |  |  |  |  | 
CO[C@@]12CCC(=O)C[C@@]13CCN(CC1CC1)[C@@H]2Cc1cccc(OC(C)C)c13 |  | 108 | 2410 | 11300 | 105 | inactive | 22 |  |  | 
C=CCN1CC[C@]23CC(=O)CC[C@@]2(OC)[C@H]1Cc1ccc(OC)c(OC)c13 |  | 118 | 3900 | 179 |  | inactive |  | inactive |  | Ratio [8]: inactive
CCO[C@@]12CCC(=O)C[C@@]13CCN(CC1CC1)[C@@H]2Cc1ccc(OC)c(OC)c13 |  | 46 | 5300 | 1540 | 33 | inactive | 115 |  | 0.0015 | Ratio [10]: inactive
CO[C@@]12CCC(=O)[C@@H]3Oc4cccc5c4C31CCN(CC1CC1)[C@@H]2C5 | 4.03 | 168 | 648 |  |  |  |  |  |  | Selectivity ratio [12]: 24
C=CCN1CC[C@]23CC(=O)CC[C@@]2(OC)[C@H]1Cc1cccc(OC)c13 | 6.45 | 230 | 6040 |  |  |  |  |  |  | 
C=CCN1CC[C@]23CC(=O)CC[C@@]2(OCC)[C@H]1Cc1ccc(OC)c(OC)c13 |  | 184 | 6190 | 665 | 3.6 |  | 34 |  | 0.001 | Ratio [13]: 1
CO[C@@]12CCC(=O)C[C@@]13CCN(CC1CC1)[C@@H]2Cc1cccc(O)c13 |  |  |  |  |  |  |  |  |  | Ratio [14]: 0.0007; Ratio [15]: inactive; Ratio [16]: 0.001
COc1ccc2c(c1OC)[C@]13CCN(CC4CC4)[C@H](C2)[C@]1(OC)CCC(=O)C3 | 0.744 | 120 | 2100 |  |  | inactive |  | inactive |  | Ratio [17]: inactive
COc1cccc2c1[C@]13CCN(CC4CC4)[C@H](C2)[C@]1(OC)CCC(=O)C3 |  |  |  |  | 110 |  | 28 |  |  | 
CO[C@@]12CCC(=O)C[C@@]13CCN(CC1CC1)[C@@H]2Cc1ccccc13 |  |  |  |  |  |  |  |  |  | Ratio [14]: 0.0008; Ratio [18]: 0.004; Ratio [19]: 0.0004
C=CCN1CC[C@]23CC(=O)CC[C@@]2(OCC)[C@H]1Cc1cccc(OC)c13 |  | 81 | 2560 | 3740 | 46 | inactive | 32 | inactive | 0.0004 | 
CCO[C@@]12CCC(=O)C[C@@]13CCN(CC1CC1)[C@@H]2Cc1cccc(OC)c13 |  | 21.7 | 1130 | 2130 | 98 | inactive | 52 | inactive | 0.0014 | 
